Measured values reported in ChEMBL document CHEMBL4052705, “Synthesis and biological evaluation of 2-methyl-1H-benzimidazole-5-carbohydrazides derivatives as modifiers of redox homeostasis of Trypanosoma cruzi” (Bioorg Med Chem Lett, 2017).
Active and inactive are the calls of the source. The calls are words filed in the database; no cut-off is given here.

Tests used:
Trypanosoma cruzi [1] = assay: Antitrypanosomal activity against Trypanosoma cruzi Queretaro epimastigotes assessed as reduction in parasite viability incubated for 24 hrs by Neubauer hematocytometery; assay type: functional
How it was run: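 T. cruzi Queretaro-strain epimastigotes were exposed to the compounds and parasite growth was measured. IC50 was taken as the concentration that inhibits parasite growth by 50%.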

[2] = Selectivity index, ratio of CC50 for cytotoxicity against mouse J774 cells to IC50 for antitrypanosomal activity against Trypanosoma cruzi Queretaro epimastigotes; assay type: toxicity, cell-based; settings: read-out: Ratio CC50/IC50
How it was run: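 Selectivity index was calculated as CC50 in J774 mouse macrophages (resazurin reduction) divided by IC50 for growth inhibition of Queretaro-strain epimastigotes.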

Trypanosoma cruzi [3] = assay: Induction of changes in cellular redox balance in Trypanosoma cruzi Queretaro epimastigotes assessed as increase in GSH level incubated for 24 hrs by HPLC and UV-Vis spectrophotometry; assay type: functional
Trypanosoma cruzi [4] = assay: Induction of changes in cellular redox balance in Trypanosoma cruzi Queretaro epimastigotes assessed as increase in cysteine level incubated for 24 hrs by HPLC and UV-Vis spectrophotometry; assay type: functional
Trypanosoma cruzi [5] = assay: Induction of changes in cellular redox balance in Trypanosoma cruzi Queretaro epimastigotes assessed as increase in T(SH)2 level at 5 to 20 uM incubated for 24 hrs by HPLC and UV-Vis spectrophotometry; assay type: functional
[6] = Cytotoxicity against mouse J774 cells incubated for 24 hrs by resazurin dye based fluorescence assay; assay type: cell-based
How it was run: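 J774 mouse macrophage cell line was exposed to the compounds, and cytotoxicity was read as resazurin reduction using a previously described method with modifications. The read-out gave CC50.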

Compound	IC50 (Trypanosoma cruzi [1])	selectivity ratio [2]	further results
COc1cc(/C=C/C=N/NC(=O)c2ccc3[nH]c(C)nc3c2)ccc1O	8 µM	20.1	Activity (Trypanosoma cruzi [3]): Dose-dependent effect; Activity (Trypanosoma cruzi [4]): Dose-dependent effect; Activity (Trypanosoma cruzi [5]): Active; CC50 at 24 h [6]: 161 µM
COc1cc(/C=N/NC(=O)c2ccc3[nH]c(C)nc3c2)cc(OC)c1OC	> 500 µM		
COc1ccc(/C=N/NC(=O)c2ccc3[nH]c(C)nc3c2)c(OC)c1OC	> 500 µM		
Cc1nc2cc(C(=O)N/N=C/c3ccc(O)cc3)ccc2[nH]1	> 500 µM		
CC1CS(=O)(=O)CCN1/N=C/c1ccc([N+](=O)[O-])o1 (stereo not given) [NIFURTIMOX]		36.5	
COc1ccc(/C=N/NC(=O)c2ccc3[nH]c(C)nc3c2)cc1OC	> 500 µM		
COc1cc(/C=N/NC(=O)c2ccc3[nH]c(C)nc3c2)ccc1O	3 µM	53.5	Activity (Trypanosoma cruzi [3]): Dose-dependent effect; Activity (Trypanosoma cruzi [4]): Dose-dependent effect; Activity (Trypanosoma cruzi [5]): inactive; CC50 at 24 h [6]: 161 µM
Cc1nc2cc(C(=O)N/N=C/c3cc(O)ccc3O)ccc2[nH]1	> 500 µM		
Cc1nc2cc(C(=O)N/N=C/c3ccccc3)ccc2[nH]1	280 µM		
COc1ccc(/C=N/NC(=O)c2ccc3[nH]c(C)nc3c2)cc1	320 µM		
Cc1nc2cc(C(=O)N/N=C/c3ccc4c(c3)OCCO4)ccc2[nH]1	> 500 µM		

Continued by falling IC50 (Trypanosoma cruzi [1]), values first:

IC50 (Trypanosoma cruzi [1])	Compound	selectivity ratio [2]	further results
434 µM	Cc1nc2cc(C(=O)N/N=C/c3ccc([N+](=O)[O-])o3)ccc2[nH]1		
393 µM	Cc1nc2cc(C(=O)NN)ccc2[nH]1	0.6	CC50 at 24 h [6]: 233 µM
380 µM	Cc1nc2cc(C(=O)N/N=C/c3ccc(O)c(O)c3)ccc2[nH]1		
226 µM	Cc1nc2cc(C(=O)O)ccc2[nH]1	1.2	CC50 at 24 h [6]: 264 µM
7.5 µM	O=C(Cn1ccnc1[N+](=O)[O-])NCc1ccccc1 [BENZNIDAZOLE]		
